{"source": "ChEMBL document CHEMBL1148782", "about": "“Inhibitors of tumor progression loci-2 (Tpl2) kinase and tumor necrosis factor alpha (TNF-alpha) production: selectivity and in vivo antiinflammatory activity of novel 8-substituted-4-anilino-6-aminoquinoline-3-carbonitriles” (J Med Chem, 2007)", "key": {"Monocyte": {"tested_on": "Monocyte", "test": "Inhibition of LPS-stimulated TNFalpha production in monocytes", "type": "functional, Homo sapiens"}, "Blood": {"tested_on": "Blood", "test": "Inhibition of LPS-stimulated TNFalpha production in human blood", "type": "functional"}, "[1]": {"molecular_target": "Mitogen-activated protein kinase 14 (Homo sapiens, UniProt Q16539)", "sequence (Q16539 whole entry)": "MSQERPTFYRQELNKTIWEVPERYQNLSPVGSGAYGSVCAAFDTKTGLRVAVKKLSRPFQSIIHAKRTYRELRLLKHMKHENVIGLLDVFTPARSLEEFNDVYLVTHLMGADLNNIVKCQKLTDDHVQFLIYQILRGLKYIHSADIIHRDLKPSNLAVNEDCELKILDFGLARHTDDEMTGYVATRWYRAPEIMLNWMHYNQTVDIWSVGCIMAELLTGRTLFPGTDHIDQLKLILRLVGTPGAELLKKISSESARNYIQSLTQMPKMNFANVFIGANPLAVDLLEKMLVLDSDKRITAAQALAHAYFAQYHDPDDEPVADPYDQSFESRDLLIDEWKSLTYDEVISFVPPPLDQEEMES", "test": "Inhibition of p38alpha"}, "[2]": {"molecular_target": "Protein kinase C alpha type (Homo sapiens, UniProt P17252)", "test": "Inhibition of PKCalpha"}, "[3]": {"molecular_target": "cAMP-dependent protein kinase (PKA) (Homo sapiens, UniProt P22694+P17612+P22612)", "test": "Inhibition of PKA", "type": "protein assay"}, "[4]": {"molecular_target": "MAP kinase-activated protein kinase 2 (Homo sapiens, UniProt P49137)", "sequence (P49137 whole entry)": "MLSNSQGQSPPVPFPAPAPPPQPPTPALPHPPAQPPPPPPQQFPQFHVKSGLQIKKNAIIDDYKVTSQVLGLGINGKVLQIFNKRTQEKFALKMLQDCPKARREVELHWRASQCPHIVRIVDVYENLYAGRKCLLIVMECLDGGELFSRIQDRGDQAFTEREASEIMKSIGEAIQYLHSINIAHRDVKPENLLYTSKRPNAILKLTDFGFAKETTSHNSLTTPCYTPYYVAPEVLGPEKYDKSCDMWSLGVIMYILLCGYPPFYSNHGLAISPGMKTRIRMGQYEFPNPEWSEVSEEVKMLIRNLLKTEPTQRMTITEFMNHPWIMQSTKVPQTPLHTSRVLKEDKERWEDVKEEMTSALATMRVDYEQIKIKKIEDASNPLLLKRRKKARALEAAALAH", "test": "Inhibition of MK2"}, "[5]": {"molecular_target": "Proto-oncogene tyrosine-protein kinase Src (Homo sapiens, UniProt P12931)", "sequence (P12931 2-536 limits assumed)": "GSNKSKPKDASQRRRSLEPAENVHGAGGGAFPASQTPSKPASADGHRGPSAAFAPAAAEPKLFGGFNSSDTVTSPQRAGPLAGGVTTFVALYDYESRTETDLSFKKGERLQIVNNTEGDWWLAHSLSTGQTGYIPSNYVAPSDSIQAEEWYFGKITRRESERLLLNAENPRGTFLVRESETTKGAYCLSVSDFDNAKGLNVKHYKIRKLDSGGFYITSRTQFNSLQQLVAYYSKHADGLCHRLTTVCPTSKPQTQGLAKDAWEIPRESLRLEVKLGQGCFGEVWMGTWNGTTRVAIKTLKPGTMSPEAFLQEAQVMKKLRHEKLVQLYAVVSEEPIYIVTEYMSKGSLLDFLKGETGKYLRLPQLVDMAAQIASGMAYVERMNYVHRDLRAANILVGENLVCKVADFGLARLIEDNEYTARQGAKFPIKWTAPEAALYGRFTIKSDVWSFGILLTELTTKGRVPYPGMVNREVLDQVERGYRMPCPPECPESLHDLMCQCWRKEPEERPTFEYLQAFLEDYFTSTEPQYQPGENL", "test": "Inhibition of Src"}, "[6]": {"molecular_target": "Ribosomal protein S6 kinase beta-1 (Homo sapiens, UniProt P23443)", "sequence (P23443 whole entry)": "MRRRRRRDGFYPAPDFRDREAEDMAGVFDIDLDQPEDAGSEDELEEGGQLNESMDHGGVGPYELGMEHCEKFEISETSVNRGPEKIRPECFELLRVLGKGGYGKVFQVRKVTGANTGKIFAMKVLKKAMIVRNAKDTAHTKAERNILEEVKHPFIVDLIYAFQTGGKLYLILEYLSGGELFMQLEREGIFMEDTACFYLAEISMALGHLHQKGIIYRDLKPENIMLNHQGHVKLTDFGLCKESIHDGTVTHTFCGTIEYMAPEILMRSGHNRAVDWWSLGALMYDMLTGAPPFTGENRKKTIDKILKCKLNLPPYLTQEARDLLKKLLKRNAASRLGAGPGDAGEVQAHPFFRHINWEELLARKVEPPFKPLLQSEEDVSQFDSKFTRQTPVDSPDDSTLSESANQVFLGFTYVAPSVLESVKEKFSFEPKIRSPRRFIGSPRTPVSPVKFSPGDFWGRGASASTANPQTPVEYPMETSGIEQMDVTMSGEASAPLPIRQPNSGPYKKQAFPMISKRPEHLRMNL", "test": "Inhibition of S6K"}, "[7]": {"molecular_target": "Mitogen-activated protein kinase 8 (Homo sapiens, UniProt P45983)", "test": "Inhibition of Jnk1"}, "CYP3A4": {"molecular_target": "CYP3A4 (Homo sapiens, UniProt P08684)", "sequence (P08684 whole entry)": "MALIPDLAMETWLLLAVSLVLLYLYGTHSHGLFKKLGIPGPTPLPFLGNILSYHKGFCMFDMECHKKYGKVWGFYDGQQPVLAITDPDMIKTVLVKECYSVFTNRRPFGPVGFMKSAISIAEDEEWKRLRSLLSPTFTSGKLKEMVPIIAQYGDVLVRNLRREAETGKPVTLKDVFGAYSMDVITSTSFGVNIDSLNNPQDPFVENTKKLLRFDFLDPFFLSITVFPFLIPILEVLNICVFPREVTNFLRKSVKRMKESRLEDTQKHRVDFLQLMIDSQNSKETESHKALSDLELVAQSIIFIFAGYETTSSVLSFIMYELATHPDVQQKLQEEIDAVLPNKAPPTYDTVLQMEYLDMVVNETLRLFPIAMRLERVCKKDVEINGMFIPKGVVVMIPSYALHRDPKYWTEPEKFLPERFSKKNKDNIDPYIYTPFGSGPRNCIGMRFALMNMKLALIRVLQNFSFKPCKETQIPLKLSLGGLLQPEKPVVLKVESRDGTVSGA", "test": "Inhibition of CYP3A4 at 3 uM", "type": "ADME"}, "Rattus norvegicus [8]": {"tested_on": "Rattus norvegicus", "test": "AUC (0 to infinity) in Sprague-Dawley rat at 25 mg/kg, po", "type": "ADME, organism-based, Plasma", "set-up": "dose 25 mg/kg, route oral", "details": "in vivo", "how_it_was_run": "(§1)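 Female Sprague-Dawley rats were dosed by the iv or oral route. Parameters are reported as means of individual-animal pharmacokinetic values.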"}, "[9]": {"test": "Half life in Sprague-Dawley rat at 25 mg/kg, po", "type": "ADME, organism-based", "set-up": "dose 25 mg/kg, route oral", "details": "in vivo", "how_it_was_run": "as §1"}, "Rattus norvegicus [10]": {"tested_on": "Rattus norvegicus", "test": "Inhibition of TNFalpha production in Sprague-Dawley rat at 10 mg/kg, po administered 1 hr prior to LPS challenge after 1.5 hrs", "type": "functional"}, "[11]": {"molecular_target": "Mitogen-activated protein kinase kinase kinase 8 (Homo sapiens, UniProt P41279)", "sequence (P41279 whole entry)": "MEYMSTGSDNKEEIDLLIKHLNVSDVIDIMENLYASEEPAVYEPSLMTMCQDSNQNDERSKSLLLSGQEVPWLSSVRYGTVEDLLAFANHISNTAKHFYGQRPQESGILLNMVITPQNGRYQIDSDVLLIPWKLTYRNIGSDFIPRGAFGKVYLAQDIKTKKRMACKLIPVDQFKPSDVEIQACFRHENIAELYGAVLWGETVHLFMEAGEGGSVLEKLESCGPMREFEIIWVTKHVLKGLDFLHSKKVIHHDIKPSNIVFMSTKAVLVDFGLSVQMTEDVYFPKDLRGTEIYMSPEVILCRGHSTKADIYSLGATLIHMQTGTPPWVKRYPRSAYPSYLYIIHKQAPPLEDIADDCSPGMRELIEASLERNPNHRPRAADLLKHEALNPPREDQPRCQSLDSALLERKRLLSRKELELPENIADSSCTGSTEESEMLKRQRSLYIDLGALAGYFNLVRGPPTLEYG", "test": "Inhibition of Tpl2 by ELISA"}, "[12]": {"molecular_target": "Epidermal growth factor receptor (Homo sapiens, UniProt P00533)", "sequence (P00533 whole entry)": "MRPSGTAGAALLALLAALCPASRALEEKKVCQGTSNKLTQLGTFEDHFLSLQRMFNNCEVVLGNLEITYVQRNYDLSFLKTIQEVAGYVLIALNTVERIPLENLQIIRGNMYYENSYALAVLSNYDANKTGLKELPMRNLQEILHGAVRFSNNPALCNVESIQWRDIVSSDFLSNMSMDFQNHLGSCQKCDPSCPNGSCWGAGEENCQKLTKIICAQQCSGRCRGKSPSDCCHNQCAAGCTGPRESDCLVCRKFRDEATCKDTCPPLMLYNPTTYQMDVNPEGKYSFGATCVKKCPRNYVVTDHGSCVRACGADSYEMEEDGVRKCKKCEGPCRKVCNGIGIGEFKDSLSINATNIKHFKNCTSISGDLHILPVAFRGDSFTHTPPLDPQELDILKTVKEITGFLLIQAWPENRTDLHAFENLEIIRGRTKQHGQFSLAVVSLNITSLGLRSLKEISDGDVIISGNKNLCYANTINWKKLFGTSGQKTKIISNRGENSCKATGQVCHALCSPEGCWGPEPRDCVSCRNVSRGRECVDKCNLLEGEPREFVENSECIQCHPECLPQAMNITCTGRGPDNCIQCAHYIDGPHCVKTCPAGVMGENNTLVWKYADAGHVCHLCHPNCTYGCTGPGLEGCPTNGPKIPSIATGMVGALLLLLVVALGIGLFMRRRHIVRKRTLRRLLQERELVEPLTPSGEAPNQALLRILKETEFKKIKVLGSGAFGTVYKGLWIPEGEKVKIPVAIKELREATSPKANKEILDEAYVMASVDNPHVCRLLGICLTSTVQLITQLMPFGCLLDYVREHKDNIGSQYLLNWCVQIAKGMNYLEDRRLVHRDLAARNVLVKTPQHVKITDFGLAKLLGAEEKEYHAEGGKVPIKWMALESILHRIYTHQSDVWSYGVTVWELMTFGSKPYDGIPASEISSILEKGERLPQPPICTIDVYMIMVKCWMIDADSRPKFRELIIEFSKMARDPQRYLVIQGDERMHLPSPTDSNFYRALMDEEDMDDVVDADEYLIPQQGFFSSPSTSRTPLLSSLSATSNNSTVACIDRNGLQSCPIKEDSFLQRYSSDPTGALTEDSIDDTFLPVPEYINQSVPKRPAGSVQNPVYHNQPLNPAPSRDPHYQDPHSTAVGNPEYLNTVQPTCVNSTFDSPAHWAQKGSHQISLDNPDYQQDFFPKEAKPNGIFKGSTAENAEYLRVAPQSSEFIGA"}, "[13]": {"test": "Plasma clearance in Sprague-Dawley rat at 5 mg/kg, iv", "type": "ADME, organism-based", "set-up": "dose 5 mg/kg, route intravenous", "how_it_was_run": "as §1"}, "[14]": {"test": "Volume of distribution at steady state in Sprague-Dawley rat at 5 mg/kg, iv", "type": "ADME, organism-based", "set-up": "dose 5 mg/kg, route intravenous", "details": "in vivo, read-out: Vss", "how_it_was_run": "as §1"}, "[15]": {"test": "Half life in Sprague-Dawley rat at 5 mg/kg, iv", "type": "ADME, organism-based", "set-up": "dose 5 mg/kg, route intravenous", "details": "in vivo", "how_it_was_run": "as §1"}, "[16]": {"test": "Bioavailability in Sprague-Dawley rat at 25 mg/kg, po", "type": "ADME, organism-based", "details": "in vivo", "how_it_was_run": "as §1"}, "[17]": {"test": "Metabolic stability in rat liver microsomes", "type": "ADME, Microsome", "how_it_was_run": "(§2)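 Compound was incubated with liver microsomes from the stated species. Stability is expressed as parent half-life (t1/2, min). Metabolites were also profiled.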"}, "[18]": {"test": "Metabolic stability in human liver microsomes", "type": "ADME, Microsome", "how_it_was_run": "as §2"}, "[19]": {"test": "Metabolic stability in mouse liver microsomes", "type": "ADME, Microsome", "how_it_was_run": "as §2"}, "[20]": {"test": "Permeability at pH 7.4 by PAMPA method", "type": "ADME", "details": "read-out: permeability", "how_it_was_run": "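Passive permeability was measured by high-resolution PAMPA at pH 7.4.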"}, "CaM kinase II": {"molecular_target": "CaM kinase II (Homo sapiens, UniProt Q13557+Q13555+Q13554+Q9UQM7)"}, "physchem": {"test": "physchem", "details": "buffer, pH 7.4"}}, "data": [{"smiles": "N#Cc1cnc2ccc(NCc3c[nH]cn3)cc2c1Nc1ccc(F)c(Cl)c1", "values": [{"measurement": "Inhibitory concentration", "setting": "Monocyte", "result": 600, "unit": "nM"}, {"measurement": "Activity", "setting": "Blood", "result": 3.3, "unit": "µM"}]}, {"smiles": "CN(C)CCCn1cc(CNc2cc(Br)c3ncc(C#N)c(Nc4ccc(F)c(Cl)c4)c3c2)nn1", "values": [{"measurement": "Inhibitory concentration", "setting": "Monocyte", "result": 221, "unit": "nM"}, {"measurement": "Activity", "setting": "Blood", "result": 3.08, "unit": "µM"}, {"measurement": "IC50", "setting": "[1]", "result": "> 40", "unit": "µM"}, {"measurement": "IC50", "setting": "[2]", "result": "> 40", "unit": "µM"}, {"measurement": "IC50", "setting": "[3]", "result": "> 40", "unit": "µM"}, {"measurement": "IC50", "setting": "[4]", "result": "> 40", "unit": "µM"}, {"measurement": "IC50", "setting": "[5]", "result": "> 40", "unit": "µM"}, {"measurement": "IC50", "setting": "[6]", "result": "> 40", "unit": "µM"}, {"measurement": "IC50", "setting": "[7]", "result": "> 40", "unit": "µM"}, {"measurement": "inhibition at 3 µM", "setting": "CYP3A4", "result": 66, "unit": "%"}, {"measurement": "AUC/dose", "setting": "Rattus norvegicus [8]", "result": "< 10", "unit": "ng·kg·h/mg/mL"}, {"measurement": "half-life", "setting": "[9]", "result": 2.6, "unit": "h"}]}, {"smiles": "CC(C)c1[nH]cnc1CNc1cc(Br)c2ncc(C#N)c(Nc3ccc(F)c(Cl)c3)c2c1", "values": [{"measurement": "Inhibitory concentration", "setting": "Monocyte", "result": 2200, "unit": "nM"}, {"measurement": "Activity", "setting": "Blood", "result": ">20", "unit": "µM"}]}, {"smiles": "CC#CCOc1ccc(S(=O)(=O)N2CCSC(C)(C)[C@@H]2C(=O)NO)cc1", "values": [{"measurement": "inhibition in vivo at 10 mg/kg", "setting": "Rattus norvegicus [10]", "result": 85, "unit": "%"}]}, {"smiles": "N#Cc1cnc2c(Cl)cc(NCCc3c[nH]cn3)cc2c1Nc1ccc(F)c(Cl)c1", "values": [{"measurement": "Activity", "setting": "Blood", "result": ">20", "unit": "µM"}]}, {"smiles": "N#Cc1cnc2c(OCC(O)CO)cc(NCc3cnc[nH]3)cc2c1Nc1ccc(F)c(Cl)c1", "note": "(centres undefined)", "values": [{"measurement": "IC50", "setting": "[11]", "result": 0.83, "unit": "µM"}]}, {"smiles": "CC(C)c1[nH]cnc1CNc1cc(Cl)c2ncc(C#N)c(Nc3ccc(F)c(Cl)c3)c2c1", "values": [{"measurement": "Activity", "setting": "Blood", "result": 5.8, "unit": "µM"}]}, {"smiles": "CC(=O)c1cc(NCc2c[nH]cn2)cc2c(Nc3ccc(F)c(Cl)c3)c(C#N)cnc12", "values": [{"measurement": "Inhibitory concentration", "setting": "Monocyte", "result": 580, "unit": "nM"}, {"measurement": "Activity", "setting": "Blood", "result": ">10", "unit": "µM"}, {"measurement": "IC50", "setting": "[12]", "result": 0.156, "unit": "µM"}]}, {"smiles": "C[S+]([O-])c1cc(NCc2c[nH]cn2)cc2c(Nc3ccc(F)c(Cl)c3)c(C#N)cnc12", "note": "(centres undefined)", "values": [{"measurement": "Inhibitory concentration", "setting": "Monocyte", "result": 2130, "unit": "nM"}, {"measurement": "Activity", "setting": "Blood", "result": 13.3, "unit": "µM"}, {"measurement": "IC50", "setting": "[12]", "result": 5, "unit": "µM"}]}, {"smiles": "N#Cc1cnc2c(Cl)cc(NCc3nn[nH]n3)cc2c1Nc1ccc(F)c(Cl)c1", "values": [{"measurement": "IC50", "setting": "[11]", "result": 0.002, "unit": "µM"}, {"measurement": "Inhibitory concentration", "setting": "Monocyte", "result": ">5000", "unit": "nM"}, {"measurement": "Activity", "setting": "Blood", "result": ">20", "unit": "µM"}]}, {"smiles": "Cn1cncc1CNc1cc(Cl)c2ncc(C#N)c(Nc3ccc(F)c(Cl)c3)c2c1", "values": [{"measurement": "Activity", "setting": "Blood", "result": ">20", "unit": "µM"}]}, {"smiles": "CCc1[nH]cnc1CNc1cc(Cl)c2ncc(C#N)c(Nc3ccc(F)c(Cl)c3)c2c1", "values": [{"measurement": "Activity", "setting": "Blood", "result": 7.5, "unit": "µM"}]}, {"smiles": "COc1cc(NCc2c[nH]cn2)cc2c(Nc3ccc(F)c(Cl)c3)c(C#N)cnc12", "values": [{"measurement": "IC50", "setting": "[11]", "result": 0.13, "unit": "µM"}, {"measurement": "Inhibitory concentration", "setting": "Monocyte", "result": 3000, "unit": "nM"}, {"measurement": "Activity", "setting": "Blood", "result": ">10", "unit": "µM"}, {"measurement": "IC50", "setting": "[12]", "result": 2.08, "unit": "µM"}]}, {"smiles": "N#Cc1cnc2c(F)cc(NCc3c[nH]cn3)cc2c1Nc1ccc(F)c(Cl)c1", "values": [{"measurement": "IC50", "setting": "[11]", "result": 0.02, "unit": "µM"}, {"measurement": "Inhibitory concentration", "setting": "Monocyte", "result": 510, "unit": "nM"}, {"measurement": "Activity", "setting": "Blood", "result": ">10", "unit": "µM"}, {"measurement": "IC50", "setting": "[1]", "result": "> 40", "unit": "µM"}, {"measurement": "IC50", "setting": "[2]", "result": "> 40", "unit": "µM"}, {"measurement": "IC50", "setting": "[3]", "result": 10.3, "unit": "µM"}, {"measurement": "IC50", "setting": "[4]", "result": "> 40", "unit": "µM"}, {"measurement": "IC50", "setting": "[5]", "result": 20, "unit": "µM"}, {"measurement": "IC50", "setting": "[6]", "result": "> 40", "unit": "µM"}, {"measurement": "inhibition at 3 µM", "setting": "CYP3A4", "result": 96, "unit": "%"}]}, {"smiles": "N#Cc1cnc2c(Cl)cc(NCC(=O)O)cc2c1Nc1ccc(F)c(Cl)c1", "values": [{"measurement": "IC50", "setting": "[11]", "result": 0.2, "unit": "µM"}, {"measurement": "Inhibitory concentration", "setting": "Monocyte", "result": ">5000", "unit": "nM"}, {"measurement": "Activity", "setting": "Blood", "result": ">20", "unit": "µM"}]}, {"smiles": "N#Cc1cnc2c(Cl)cc(NCc3cnc[nH]3)cc2c1Nc1ccc(F)c(Cl)c1", "values": [{"measurement": "IC50", "setting": "[11]", "result": 0.02, "unit": "µM"}, {"measurement": "Inhibitory concentration", "setting": "Monocyte", "result": 350, "unit": "nM"}, {"measurement": "Activity", "setting": "Blood", "result": 4.9, "unit": "µM"}, {"measurement": "IC50", "setting": "[1]", "result": 11.2, "unit": "µM"}, {"measurement": "IC50", "setting": "[2]", "result": 23.4, "unit": "µM"}, {"measurement": "IC50", "setting": "[3]", "result": 40.1, "unit": "µM"}, {"measurement": "IC50", "setting": "[4]", "result": 40.2, "unit": "µM"}, {"measurement": "IC50", "setting": "[5]", "result": 19.9, "unit": "µM"}, {"measurement": "IC50", "setting": "[6]", "result": "> 100", "unit": "µM"}, {"measurement": "clearance", "setting": "[13]", "result": 19, "unit": "mL/min/kg"}, {"measurement": "Vd", "setting": "[14]", "result": 2.4, "unit": "L/kg"}, {"measurement": "half-life", "setting": "[15]", "result": 4.4, "unit": "h"}, {"measurement": "AUC/dose", "setting": "Rattus norvegicus [8]", "result": 24, "unit": "ng·kg·h/mg/mL"}, {"measurement": "half-life", "setting": "[9]", "result": 8.1, "unit": "h"}, {"measurement": "bioavailability", "setting": "[16]", "result": 2, "unit": "%"}, {"measurement": "half-life", "setting": "[17]", "result": 0.583, "unit": "h"}, {"measurement": "half-life", "setting": "[18]", "result": 0.517, "unit": "h"}, {"measurement": "half-life", "setting": "[19]", "result": 0.383, "unit": "h"}, {"measurement": "Papp", "setting": "[20]", "result": "< 5", "unit": "×10⁻⁶ cm/s"}, {"measurement": "IC50", "setting": "CaM kinase II", "result": "> 40", "unit": "µM"}, {"measurement": "solubility", "setting": "physchem", "result": "< 10", "unit": "µg/mL"}]}]}
